ChEMBL document CHEMBL3853331, “Preparation, Antiepileptic Activity, and Cardiovascular Safety of Dihydropyrazoles as Brain-Penetrant T-Type Calcium Channel Blockers” (J Med Chem, 2016)
pIC50: −log10 of the molar value. In brackets after ≈: the same amount, converted by molar mass.

Assays:
[1] = target: Voltage-dependent T-type calcium channel subunit alpha-1H (Homo sapiens, UniProt O95180); test: Inhibition of recombinant T-type calcium channel Cav3.2 (unknown origin) expressed in HEK293 cells assessed as inhibition of CaCl2-induced calcium influx preincubated for 3 mins prior CaCl2 addition by Fluo-4-AM dye-based FLIPR assay; format: cell-based
Chain of Voltage-dependent T-type calcium channel subunit alpha-1H (O95180 whole entry): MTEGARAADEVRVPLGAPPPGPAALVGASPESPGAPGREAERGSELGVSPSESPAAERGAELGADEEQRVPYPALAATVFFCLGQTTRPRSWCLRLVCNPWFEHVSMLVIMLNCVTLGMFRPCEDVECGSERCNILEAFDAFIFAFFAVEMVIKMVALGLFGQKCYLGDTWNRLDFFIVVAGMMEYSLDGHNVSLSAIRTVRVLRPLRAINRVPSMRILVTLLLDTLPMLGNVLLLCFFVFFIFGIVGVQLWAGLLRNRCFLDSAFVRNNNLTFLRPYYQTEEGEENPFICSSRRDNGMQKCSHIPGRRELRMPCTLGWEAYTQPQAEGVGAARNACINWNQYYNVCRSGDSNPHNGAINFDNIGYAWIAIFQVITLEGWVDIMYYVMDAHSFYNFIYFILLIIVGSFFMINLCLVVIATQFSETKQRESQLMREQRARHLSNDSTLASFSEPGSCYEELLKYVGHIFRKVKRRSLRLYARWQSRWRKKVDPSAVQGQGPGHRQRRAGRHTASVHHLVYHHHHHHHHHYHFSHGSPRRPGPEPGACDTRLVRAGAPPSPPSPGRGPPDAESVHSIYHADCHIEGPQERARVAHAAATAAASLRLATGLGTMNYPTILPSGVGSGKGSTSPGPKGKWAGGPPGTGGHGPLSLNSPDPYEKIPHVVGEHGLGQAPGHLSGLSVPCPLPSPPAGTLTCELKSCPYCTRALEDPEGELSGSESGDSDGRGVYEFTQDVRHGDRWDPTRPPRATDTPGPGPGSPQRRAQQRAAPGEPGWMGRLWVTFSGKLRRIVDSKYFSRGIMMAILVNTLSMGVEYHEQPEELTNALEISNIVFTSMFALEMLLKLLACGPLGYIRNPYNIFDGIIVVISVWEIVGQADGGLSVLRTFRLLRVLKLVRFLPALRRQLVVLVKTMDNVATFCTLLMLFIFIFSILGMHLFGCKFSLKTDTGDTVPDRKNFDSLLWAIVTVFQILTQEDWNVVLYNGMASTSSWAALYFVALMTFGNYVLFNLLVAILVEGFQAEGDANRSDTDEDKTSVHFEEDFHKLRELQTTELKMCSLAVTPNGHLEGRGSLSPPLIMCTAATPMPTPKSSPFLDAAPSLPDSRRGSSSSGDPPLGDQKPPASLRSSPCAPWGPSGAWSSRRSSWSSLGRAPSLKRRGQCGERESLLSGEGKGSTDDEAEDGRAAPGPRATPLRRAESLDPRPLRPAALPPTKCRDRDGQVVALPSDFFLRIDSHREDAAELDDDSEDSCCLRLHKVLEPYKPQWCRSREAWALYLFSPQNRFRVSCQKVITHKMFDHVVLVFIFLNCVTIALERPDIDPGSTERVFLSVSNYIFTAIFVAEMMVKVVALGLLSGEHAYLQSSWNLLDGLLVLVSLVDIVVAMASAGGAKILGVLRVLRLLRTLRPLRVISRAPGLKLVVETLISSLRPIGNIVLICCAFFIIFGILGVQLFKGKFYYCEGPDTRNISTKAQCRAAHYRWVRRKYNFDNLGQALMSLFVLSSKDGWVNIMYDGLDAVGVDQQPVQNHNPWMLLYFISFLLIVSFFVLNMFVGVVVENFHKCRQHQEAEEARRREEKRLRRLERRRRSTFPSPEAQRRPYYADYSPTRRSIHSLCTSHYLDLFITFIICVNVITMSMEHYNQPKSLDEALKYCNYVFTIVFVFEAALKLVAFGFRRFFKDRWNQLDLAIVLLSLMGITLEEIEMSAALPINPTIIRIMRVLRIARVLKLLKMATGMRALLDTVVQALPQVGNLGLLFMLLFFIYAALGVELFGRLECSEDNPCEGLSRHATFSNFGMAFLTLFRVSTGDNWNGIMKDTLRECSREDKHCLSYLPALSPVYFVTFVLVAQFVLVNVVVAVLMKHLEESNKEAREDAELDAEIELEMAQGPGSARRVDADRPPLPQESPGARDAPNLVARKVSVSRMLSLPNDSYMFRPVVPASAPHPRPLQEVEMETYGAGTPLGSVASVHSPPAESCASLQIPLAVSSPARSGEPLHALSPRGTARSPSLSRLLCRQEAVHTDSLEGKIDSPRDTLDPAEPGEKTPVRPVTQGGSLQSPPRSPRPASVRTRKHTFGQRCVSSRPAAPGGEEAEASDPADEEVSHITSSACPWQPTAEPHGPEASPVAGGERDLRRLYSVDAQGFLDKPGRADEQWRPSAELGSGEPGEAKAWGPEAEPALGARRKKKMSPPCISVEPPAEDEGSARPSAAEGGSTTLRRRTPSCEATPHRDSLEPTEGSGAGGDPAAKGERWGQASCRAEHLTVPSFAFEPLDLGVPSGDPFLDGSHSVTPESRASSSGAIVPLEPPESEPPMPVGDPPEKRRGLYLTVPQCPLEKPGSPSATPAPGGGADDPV
In short: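 HEK293 cells stably expressing Cav3.2, plated overnight at 37°C, loaded 1 h at 37°C with 3 µM Fluo-4-AM in HBSS/Hepes pH 7.4, then washed. Compound in TEAC buffer (100 mM tetraethylammonium chloride, pH 7.2), 3-fold series from 10 µM to 0.05 nM, 3 min before CaCl2 to a final 10 mM. IC50 fitted sigmoidally to the fluorescence AUC against vehicle signal; mean of at least two independent experiments.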

[2] = Aqueous solubility of the compound at pH 4 by UV-HPLC method; format: physicochemical
In short: (§1)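 Compound dispensed from a 10 mM DMSO stock and the solvent evaporated. Residue stirred 24 h at room temperature in buffer: citrate (55 mM) pH 4.0 or phosphate (67 mM) pH 7.0. Mixture filtered by centrifugation. Filtrate concentration measured by HPLC-UV against calibration solutions.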

[3] = Aqueous solubility of the compound at pH 7 by UV-HPLC method; format: physicochemical; in short: as §1
MDR1 = test: Apparent permeability across apical to basolateral side in MDCK cells expressing MDR1 (unknown origin) at 1 uM; format: ADME, cell-based, Canis lupus familiaris; conditions: dog
In short: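 MDR1-transfected MDCK cell monolayers. Compound tested at 1 µM. Apparent permeability measured in both directions, apical to basolateral and basolateral to apical. Efflux ratio taken from the two directional permeabilities.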

[4] = target: T1, Voltage-dependent T-type calcium channel subunit alpha-1G (Homo sapiens, UniProt O43497); test: Inhibition of T-type calcium channel Cav3.1 (unknown origin) expressed in HEK293 cells assessed as calcium influx by Fluo-4-AM dye-based FLIPR assay; format: cell-based
T1 sequence (O43497 whole entry): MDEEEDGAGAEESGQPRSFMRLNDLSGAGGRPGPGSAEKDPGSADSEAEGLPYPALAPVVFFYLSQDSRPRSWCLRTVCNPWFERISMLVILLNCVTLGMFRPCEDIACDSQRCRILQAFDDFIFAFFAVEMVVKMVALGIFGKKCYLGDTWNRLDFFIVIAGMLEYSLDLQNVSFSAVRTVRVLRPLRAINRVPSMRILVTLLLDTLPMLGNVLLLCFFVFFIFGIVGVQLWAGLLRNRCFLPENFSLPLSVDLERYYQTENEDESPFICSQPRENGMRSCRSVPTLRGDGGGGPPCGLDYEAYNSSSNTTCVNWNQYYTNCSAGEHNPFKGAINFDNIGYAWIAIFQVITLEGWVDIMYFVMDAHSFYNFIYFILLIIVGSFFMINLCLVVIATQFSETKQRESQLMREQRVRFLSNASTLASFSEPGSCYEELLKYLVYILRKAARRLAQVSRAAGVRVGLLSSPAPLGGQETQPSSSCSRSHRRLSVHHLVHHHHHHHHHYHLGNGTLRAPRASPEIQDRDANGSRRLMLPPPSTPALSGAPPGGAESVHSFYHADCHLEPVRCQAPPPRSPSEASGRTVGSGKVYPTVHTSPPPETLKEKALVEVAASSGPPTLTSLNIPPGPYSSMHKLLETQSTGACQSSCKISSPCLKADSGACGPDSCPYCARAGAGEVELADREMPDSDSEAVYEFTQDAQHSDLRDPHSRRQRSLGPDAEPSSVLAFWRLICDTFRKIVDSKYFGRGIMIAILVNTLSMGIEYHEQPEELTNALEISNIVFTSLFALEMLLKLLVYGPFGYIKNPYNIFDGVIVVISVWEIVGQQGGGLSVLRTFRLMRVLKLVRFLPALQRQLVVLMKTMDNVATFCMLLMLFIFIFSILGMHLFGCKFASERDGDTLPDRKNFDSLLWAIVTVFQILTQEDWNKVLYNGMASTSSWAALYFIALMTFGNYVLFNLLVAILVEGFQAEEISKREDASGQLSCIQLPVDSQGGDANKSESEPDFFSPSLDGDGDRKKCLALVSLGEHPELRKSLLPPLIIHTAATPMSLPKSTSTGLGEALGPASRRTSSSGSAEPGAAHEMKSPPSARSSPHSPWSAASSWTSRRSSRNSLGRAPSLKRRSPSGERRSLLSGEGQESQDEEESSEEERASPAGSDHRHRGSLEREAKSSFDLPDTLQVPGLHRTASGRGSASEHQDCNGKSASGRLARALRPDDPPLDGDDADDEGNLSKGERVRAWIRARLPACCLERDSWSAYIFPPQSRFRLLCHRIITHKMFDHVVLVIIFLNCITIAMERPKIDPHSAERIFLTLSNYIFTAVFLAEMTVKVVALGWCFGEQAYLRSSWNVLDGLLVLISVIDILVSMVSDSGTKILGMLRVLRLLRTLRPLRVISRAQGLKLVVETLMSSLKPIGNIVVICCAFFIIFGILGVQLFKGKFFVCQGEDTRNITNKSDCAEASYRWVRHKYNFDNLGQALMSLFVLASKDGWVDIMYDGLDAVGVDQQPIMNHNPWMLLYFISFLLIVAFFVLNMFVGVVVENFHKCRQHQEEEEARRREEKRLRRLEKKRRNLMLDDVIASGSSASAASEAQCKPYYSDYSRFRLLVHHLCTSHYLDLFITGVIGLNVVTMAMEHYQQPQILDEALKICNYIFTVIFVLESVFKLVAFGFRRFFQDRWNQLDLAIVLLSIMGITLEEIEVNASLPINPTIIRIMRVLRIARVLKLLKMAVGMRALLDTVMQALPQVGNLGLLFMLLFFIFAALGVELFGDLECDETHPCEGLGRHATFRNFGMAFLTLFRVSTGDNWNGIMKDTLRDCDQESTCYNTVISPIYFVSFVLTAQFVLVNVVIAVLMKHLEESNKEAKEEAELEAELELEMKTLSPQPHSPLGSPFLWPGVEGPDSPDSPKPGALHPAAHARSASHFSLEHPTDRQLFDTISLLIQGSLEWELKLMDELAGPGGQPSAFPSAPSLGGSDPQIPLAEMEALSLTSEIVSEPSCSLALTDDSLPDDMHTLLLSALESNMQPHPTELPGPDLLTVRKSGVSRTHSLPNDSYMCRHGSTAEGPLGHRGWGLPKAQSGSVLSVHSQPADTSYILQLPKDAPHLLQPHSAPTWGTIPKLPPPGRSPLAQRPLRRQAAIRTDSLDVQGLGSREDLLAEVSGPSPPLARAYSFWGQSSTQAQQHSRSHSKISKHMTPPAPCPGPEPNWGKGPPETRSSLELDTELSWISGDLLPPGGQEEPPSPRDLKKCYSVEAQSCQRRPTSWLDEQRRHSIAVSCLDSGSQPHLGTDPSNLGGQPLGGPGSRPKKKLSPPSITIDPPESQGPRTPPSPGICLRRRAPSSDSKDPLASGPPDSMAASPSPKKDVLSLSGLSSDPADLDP
In short: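 HEK293 cells stably expressing the channel, seeded overnight and loaded 1 h at 37°C with 3 µM Fluo-4-AM. Compounds given as a 3-fold dilution series from 10 µM to 0.05 nM and incubated 3 min. For T-type channels, dilutions in TEAC buffer and stimulation with 10 mM final CaCl2. For Cav1.2, dilutions in assay buffer and stimulation with 20 mM final KCl. IC50 from area under the fluorescence trace against vehicle; mean of at least two experiments.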

[5] = target: T1, Voltage-dependent T-type calcium channel subunit alpha-1G; test: Inhibition of human T-type calcium channel Cav3.1 expressed in CHO cells assessed as inhibition of calcium tail current at -60 mV holding potential measured after 150 secs by QPatch assay; format: cell-based
In short: (§2)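 CHO cells stably expressing human Cav3.1, Cav3.2 or Cav3.3, automated QPatch recording. 3-ms depolarization to +20 mV from a holding potential of -90 or -60 mV. Ca2+ tail current measured at -60 mV. Cs-glutamate internal and TEA-Cl external solution with 5 mM Ca2+. Effect read 150 s after application.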

[6] = target: T1, Voltage-dependent T-type calcium channel subunit alpha-1G; test: Inhibition of human T-type calcium channel Cav3.1 expressed in CHO cells assessed as inhibition of calcium tail current at -90 mV holding potential measured after 150 secs by QPatch assay; format: cell-based; in short: as §2
Rattus norvegicus [7] = species: Rattus norvegicus; test: Inhibition of Wistar rat brain potassium channel at 10 uM assessed as reduction in fast potassium current at -80 mV holding potential measured after 180 secs
In short: (§3)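 Cortical neurons from E18 Wistar rat embryos, cultured 9-15 days, recorded by manual patch clamp from a holding potential of -80 mV. K+ currents: one 50-ms step to 0 mV, fast as peak outward and slow as end-of-pulse current. Na+ currents: train of fifteen 10-ms steps to 0 mV, peak inward current read at the first and last pulses. Effects read at least 180 s after application.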

Rattus norvegicus [8] = species: Rattus norvegicus; test: Inhibition of Wistar rat brain potassium channel at 10 uM assessed as reduction in slow potassium current at -80 mV holding potential measured after 180 secs; in short: as §3
Cytochrome P450 2D6 = Cytochrome P450 2D6 (Homo sapiens, UniProt P10635); test: Inhibition of CYP2D6 (unknown origin)
[9] = Metabolic stability in human microsomes measured per mg protein; format: ADME, Microsome
[10] = Metabolic stability in rat microsomes measured per mg protein; format: ADME, Microsome
[11] = Fraction unbound in rat plasma; format: ADME, cell-free
[12] = Clearance in Wistar rat plasma at 0.2 mg/kg, iv; format: ADME, organism-based
In short: (§4)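 Male Wistar rats dosed iv at 0.2 mg/kg or po at 2 mg/kg. In the inhibited arm, the broad CYP inhibitor aminobenzotriazol was given orally 2 h before dosing. Clearance, Vss and half-life derived from plasma concentrations after the iv dose; Cmax and Tmax from the po dose.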

[13] = Half life in Wistar rat plasma at 0.2 mg/kg, iv; format: ADME, organism-based; in short: as §4
[14] = Half life in Wistar rat plasma at 0.2 mg/kg, iv administered 2 hrs after aminobenzotriazol-treatment; format: ADME, organism-based; in short: as §4
[15] = Cmax in Beagle dog plasma at 10 mg/kg, po; format: ADME, organism-based, Canis lupus familiaris; set-up: dose 10 mg/kg, route oral
In short: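 Beagle dogs given a single oral dose of 10 mg/kg; plasma Cmax and Tmax determined.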

[16] = Tmax in Wistar rat plasma at 2 mg/kg, po administered 2 hrs after aminobenzotriazol-treatment; format: ADME, organism-based
In short: (§5)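 Rats dosed orally with the CYP inhibitor aminobenzotriazol 2 h before the iv dose of 0.2 mg/kg. Oral dose was 2 mg/kg.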

[17] = Oral bioavailability in Wistar rat plasma at 2 mg/kg administered 2 hrs after aminobenzotriazol-treatment; format: ADME, organism-based; in short: as §5
[18] = Plasma concentration in Wistar rat at 100 mg/kg, po measured after 1 hr; format: ADME, organism-based
[19] = Plasma concentration in Wistar rat at 10 mg/kg, po measured after 1 hr; format: ADME, organism-based
[20] = Drug uptake in Wistar rat brain at 30 mg/kg, po measured after 1 hr; format: ADME, organism-based; conditions: read-out: Drug uptake
In short: (§6)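 Male Wistar rats given oral doses of 10, 30 or 100 mg/kg. Plasma, brain and CSF collected at 1 h, and at 3 h for the 10 mg/kg dose; compound concentrations measured in each.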

[21] = Drug uptake in Wistar rat brain at 10 mg/kg, po measured after 1 hr; format: ADME, organism-based; conditions: read-out: Drug uptake; in short: as §6
[22] = Drug uptake in Wistar rat CSF at 10 mg/kg, po measured after 3 hrs; format: ADME, organism-based, Cerebrospinal fluid; conditions: read-out: Drug uptake; in short: as §6
Rattus norvegicus [23] = test: Cardiovascular toxicity in spontaneously hypertensive rat assessed as reduction in mean […] pressure after 18 hrs at 100 mg/kg, po; format: organism-based; conditions: in vivo
In short: (§7)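 Conscious, freely moving male spontaneously hypertensive rats with telemetry recording MAP, HR and ECG. Single oral dose (5 ml/kg) given as a suspension in 0.5% w/v methylcellulose in water, in the morning during the sleep phase. Vehicle controls run in parallel, n = 8 per group.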

Rattus norvegicus [24] = test: Cardiovascular toxicity in spontaneously hypertensive rat assessed as increase in PR interval of ECG at 100 mg/kg, po; format: organism-based; conditions: in vivo; in short: as §7
[25] = Unbound drug level in Wistar rat brain at 100 mg/kg, po measured after 1 hr; format: ADME, organism-based; conditions: in vivo
[26] = Drug uptake in Wistar rat assessed as unbound drug level measured after 1 hr; format: ADME; conditions: in vivo
Rattus norvegicus [27] = test: Anticonvulsant activity in WAG/Rij rat model of generalized nonconvulsive absence-like epilepsy assessed as decrease in spontaneous seizures at 100 mg/kg, po administered as single dose at beginning of nocturnal active phase measured over 4 hrs by radiotelometry relative to vehicle control

pIC50 [1]: 7.48
solubility [2]: 33 µg/mL (≈ 87.2 µM)
solubility [3]: 2 µg/mL (≈ 5.29 µM)
Papp A→B at 1 µM (MDR1): 45 ×10⁻⁶ cm/s
pIC50 [4]: 7.54
pIC50 [5]: 6.35
pIC50 [6]: 5.74
inhibition (Rattus norvegicus [7]): 18%
inhibition (Rattus norvegicus [8]): 3%
pIC50 (Cytochrome P450 2D6): 4.36
microsomal CLint [9]: 21 µL/min/mg
microsomal CLint [10]: 104 µL/min/mg
fraction unbound [11]: 0.03
clearance [12]: 110 mL/min/kg
half-life [13]: 7.1 h
half-life [14]: 120 h
Cmax [15]: 160 nM
Tmax [16]: 6.6 h
bioavailability [17]: 100%
concentration at 1 h [18]: 1230 nM
concentration at 1 h [19]: 270 nM
concentration at 1 h [20]: 2570 nM
concentration at 1 h [21]: 800 nM
concentration at 3 h [22]: 29 nM
Drug uptake(free) [25]: 128 nM
Drug uptake(free) [26]: 37 nM
Structure (SMILES): O=C(Nc1ccc(F)cc1)N1N=C(c2ccncc2)CC1c1ccc(F)cc1 (centres undefined)
Activity (Rattus norvegicus [23]): Non-Toxic
Activity (Rattus norvegicus [24]): Toxic
inhibition in vivo at 100 mg/kg (Rattus norvegicus [27]): > 99%
